Measurements reported in ChEMBL document CHEMBL5346935, “Novel O-benzylcinnamic acid derivative L26 treats acute lung injury in mice by MD-2” (Eur J Med Chem, 2023).
The source made the active and inactive calls. The rule behind the calls is not given here.

What was measured:
[1] = (§1) Antiinflammatory activity in LPS-induced HEK-Blue hTLR4 cells assessed as reduction in alkaline phosphatase activity at 10 uM pretreated with compound for 0.5 hr followed by LPS induction and measured after 24 hrs; assay type: functional, Homo sapiens; set-up: scale not given: the % may be the effect or the level left; details: time 24.5 hrs
Procedure, shortened: (§2)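 HEK-Blue-TLR4 cells (2×10^4/well, DMEM with 10% FBS) were grown for 24 h, then pretreated with compound or DMSO for 0.5 h. LPS was added at 0.5 µg/mL for 24 h. Supernatant ALP activity was read at 405 nm with a kit. Values are mean ± SEM of three independent experiments.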

[2] = test system: RAW264.7; test: Antiinflammatory activity in LPS-induced mouse RAW264.7 cells assessed as decrease in LPS-induced IL-6 secretion pretreated for 30 mins followed by LPS-induction and measured after 24 hrs by ELISA analysis; assay type: functional, cell-based
Procedure, shortened: (§3)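 RAW 264.7 macrophages were pretreated for 30 min with 1–10 µM compound or DMSO vehicle, then stimulated with LPS (0.5 µg/mL). After 24 h, supernatant IL-6 and TNF-α were measured by ELISA. Results are mean ± SEM of triplicates, expressed as percent of the LPS group, with Student's t-test.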

[3] = test system: RAW264.7; test: Antiinflammatory activity in LPS-induced mouse RAW264.7 cells assessed as decrease in LPS-induced TNF-alpha secretion pretreated for 30 mins followed by LPS-induction and measured after 24 hrs by ELISA analysis; assay type: functional, cell-based; procedure, shortened: as §3
[4] = AUC (0 to t) in Sprague-Dawley rat at 10 mg/kg, po measured at 5 to 24 hrs by UPLC-MS/MS analysis; assay type: ADME, organism-based; set-up: dose 10 mg/kg, time upper 24 hrs, time lower 5 hrs, route po; details: in vivo
Procedure, shortened: (§4)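 Male SD rats (200 g ± 20 g, n = 6) were dosed orally by gavage at 10 mg/kg, suspended in CMC-Na with DMSO (<0.1%). Tail-vein blood was drawn at 5 min, 15 min, 30 min, 1, 2, 4, 6, 9, 12 and 24 h and centrifuged. Plasma supernatant was precipitated with an equal volume of acetonitrile and run on UPLC-MS/MS. Parameters came from a non-compartmental fit.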

[5] = AUC (0 to infinity) in Sprague-Dawley rat at 10 mg/kg, po measured at 5 to 24 hrs by UPLC-MS/MS analysis; assay type: ADME, organism-based; set-up: time lower 5 hrs, dose 10 mg/kg, time upper 24 hrs, route po; details: in vivo; procedure, shortened: as §4
[6] = Half life in Sprague-Dawley rat at 10 mg/kg, po measured at 5 to 24 hrs by UPLC-MS/MS analysis; assay type: ADME, organism-based; details: in vivo, time 5-24 hrs; procedure, shortened: as §4
[7] = Tmax in Sprague-Dawley rat at 10 mg/kg, po measured at 5 to 24 hrs by UPLC-MS/MS analysis; assay type: ADME, organism-based; details: in vivo, time 5-24 hrs; procedure, shortened: as §4
[8] = Cmax in Sprague-Dawley rat at 10 mg/kg, po measured at 5 to 24 hrs by UPLC-MS/MS analysis; assay type: ADME, organism-based; set-up: dose 10 mg/kg, time 5-24 hrs, route po; details: in vivo; procedure, shortened: as §4
[9] = test system: RAW264.7; test: Binding affinity to MD-2 in mouse RAW264.7 cells assessed as reduction in LPS/MD-2/TLR4 polymers formation incubated for 12 hrs by immunoprecipitation assay; assay type: cell-based
[10] = test system: Mus musculus; test: Antiinflammatory activity in LPS-induced C57BL/6 mouse acute lung injury model assessed as decrease in […] TNF-alpha mRNA expression level at 5 mg/kg, po administered every 12 hrs for 36 hrs followed by LPS-induction for 12 hrs and measured at 6 hrs post LPS challenge by q-RTPCR analysis; assay type: functional, organism-based; details: time 54.0 hrs
Procedure, shortened: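 C57BL/6 mice (8 per group) were gavaged with 5 mg/kg in 0.5% CMC-Na every 12 h for 36 h. LPS (5 mg/kg) was instilled intratracheally 12 h after the last dose. Mice were euthanized 6 h later and lung TNF-α mRNA was measured by real-time qRT-PCR.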

[11] = test system: Mus musculus; test: Antiinflammatory activity in LPS-induced C57BL/6 mouse acute lung injury model assessed as decrease in total protein level at 5 mg/kg, po administered every 12 hrs for 36 hrs followed by LPS-induction for 12 hrs and measured at 6 hrs post LPS challenge; assay type: functional, organism-based; details: time 54.0 hrs
Procedure, shortened: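 Same C57BL/6 regimen: 5 mg/kg oral in 0.5% CMC-Na every 12 h for 36 h, then intratracheal LPS 5 mg/kg 12 h later, with sacrifice at 6 h. BALF was collected by rinsing the left lung with saline 4 times and centrifuged (1000 rpm, 4 °C, 10 min). Supernatant protein was measured by BCA assay.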

[12] = Toxicity in C57BL/6 mouse assessed as histopathological changes in lung at 5 mg/kg, po measured at 6 hrs by H and E staining analysis; assay type: organism-based; details: in vivo
Procedure, shortened: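 Lungs from C57BL/6 mice given 5 mg/kg orally every 12 h for 36 h, then intratracheal LPS 5 mg/kg and sacrificed 6 h later, were fixed in 4% PFA, paraffin-embedded and stained with H&E.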

[13] = test system: Mus musculus; test: In vivo Inhibition of NF-kappaB signalling pathway in mouse C57BL/6 lung assessed as decrease in phosphorylated p65 level at 5 mg/kg, po measured for 6 hrs by Western blot analysis; assay type: functional, organism-based
Procedure, shortened: (§5)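 In the C57BL/6 ALI model (5 mg/kg oral every 12 h for 36 h, then intratracheal LPS 5 mg/kg, sacrifice at 6 h), lung tissue was lysed in RIPA buffer with PMSF and protein was quantified by Bradford. Samples were run on 10% SDS-PAGE and immunoblotted for p65, phospho-p65 and IκB, with GAPDH as reference.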

[14] = test system: Mus musculus; test: In vivo Inhibition of NF-kappaB signalling pathway in mouse C57BL/6 lung assessed as upregulation of IkappaBalpha protein expression at 5 mg/kg, po measured for 6 hrs by Western blot analysis; assay type: functional, organism-based; procedure, shortened: as §5
[15] = Acute toxicity in ICR mouse assessed as pathological changes in heart at 1000 to 1500 mg/kg, IG measured after 10 days by H and E staining method; assay type: organism-based; details: in vivo, po, 240 h, dose 1000-1500 mg/kg, time 10 day
Procedure, shortened: (§6)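 ICR mice (27 g ± 1 g; n = 24 total) given a single oral gavage dose on day 1 in CMC-Na with DMSO (<0.1%), dosing solution 50 mg/mL. Untreated mice served as controls. After 10 days, mice were sacrificed under general anaesthesia. Heart, liver, lung, spleen and kidney were harvested for H&E pathology.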

[16] = Acute toxicity in ICR mouse assessed as pathological changes in liver at 1000 to 1500 mg/kg, IG measured after 10 days by H and E staining method; assay type: organism-based; details: in vivo, po, 240 h, dose 1000-1500 mg/kg, time 10 day; procedure, shortened: as §6
[17] = Acute toxicity in ICR mouse assessed as pathological changes in spleen at 1000 to 1500 mg/kg, IG measured after 10 days by H and E staining method; assay type: organism-based; details: in vivo, po, 240 h, dose 1000-1500 mg/kg, time 10 day; procedure, shortened: as §6
[18] = Acute toxicity in ICR mouse assessed as pathological changes in lung at 1000 to 1500 mg/kg, IG measured after 10 days by H and E staining method; assay type: organism-based; details: in vivo, po, 240 h, dose 1000-1500 mg/kg, time 10 day; procedure, shortened: as §6
[19] = Acute toxicity in ICR mouse assessed as pathological changes in kidney at 1000 to 1500 mg/kg, IG measured after 10 days by H and E staining method; assay type: organism-based; details: in vivo, po, 240 h, dose 1000-1500 mg/kg, time 10 day; procedure, shortened: as §6
[20] = organism: Homo sapiens; test: Binding affinity to human recombinant MD-2 assessed as reduction in binding of LPS to MD-2 at 1 uM by ELISA analysis
[21] = test system: Mus musculus; test: Antiinflammatory activity in LPS-induced C57BL/6 mouse acute lung injury model assessed as decrease in BALF ALP level at 5 mg/kg, po administered every 12 hrs for 36 hrs followed by LPS-induction for 12 hrs and measured at 6 hrs post LPS challenge by ELISA analysis; details: time 54.0 hrs
[22] = test system: HEK-Blue hTLR4; test: as §1; assay type: functional; details: Homo sapiens, time 24.5 hrs; procedure, shortened: as §2

Cc1cccc(COc2ccc(/C=C/C(=O)Nc3nccs3)cc2)c1
Activity [1]: 2.28%

O=C(/C=C/c1ccc(OCc2ccc(F)cc2)cc1)Nc1nccs1
Activity [1]: 12.05%

COc1cccc(COc2ccc(/C=C/C(=O)Nc3nc4ccccc4[nH]3)cc2)c1
Activity [1]: 64.3% | IC50 [2]: 2.58 µM | Activity ([2]; dose 1-10 µM, time 24.5 hrs): Dose-Dependent Effect | IC50 [3]: 8.41 µM | Activity ([3]; dose 1-10 µM, time 24.5 hrs): Dose-Dependent Effect | AUC(0-t) [4]: 462 ng·h/mL | AUC(0-inf) [5]: 465 ng·h/mL | half-life [6]: 4.25 h | Tmax [7]: 3.5 h | Cmax [8]: 163 ng/mL | Activity [9]: Active | Activity [10]: Active | Activity [11]: Active | Activity [12]: Non-Toxic | inhibition [13]: Active | Activity [14]: Active | Activity [15]: Non-Toxic | Activity [16]: Non-Toxic | Activity [17]: Non-Toxic | Activity [18]: Non-Toxic | Activity [19]: Non-Toxic | Activity [20]: Active | Activity [21]: Active

O=C(/C=C/c1ccc(OCc2c(Cl)cccc2Cl)cc1)Nc1nc2ccccc2[nH]1
Activity [1]: 19.64%

O=C(/C=C/c1ccc(OCc2cccc(Cl)c2)cc1)Nc1nccs1
Activity [22]: inactive

O=C(/C=C/c1ccc(OCc2ccc3ccccc3c2)cc1)Nc1nc2ccccc2[nH]1
Activity [1]: 9.07%

O=C(/C=C/c1ccc(OCc2ccc(F)cc2)cc1)Nc1nc2ccccc2s1
Activity [1]: 12.84%

O=C(/C=C/c1ccc(OCc2c(Cl)cccc2Cl)cc1)Nc1nc2ccccc2s1
Activity [1]: 11.99%

Cc1cccc(COc2ccc(/C=C/C(=O)Nc3nc4ccccc4s3)cc2)c1
Activity [1]: 9.26%

O=C(/C=C/c1ccc(OCc2cccc(Cl)c2)cc1)Nc1nc2ccccc2[nH]1
Activity [1]: 41.13%

O=C(/C=C/c1ccc(OCc2cccc(F)c2)cc1)Nc1nccs1
Activity [1]: 7.66%

Cc1ccc(COc2ccc(/C=C/C(=O)Nc3nc4ccccc4s3)cc2)cc1
Activity [22]: inactive

O=C(/C=C/c1ccc(OCc2cccc(F)c2)cc1)Nc1nc2ccccc2[nH]1
Activity [1]: 55.45%

COc1cccc(COc2ccc(/C=C/C(=O)Nc3nc4ccccc4s3)cc2)c1
Activity [1]: 14.12%

CC(C)c1ccc(COc2ccc(/C=C/C(=O)Nc3nc4ccccc4s3)cc2)cc1
Activity [1]: 14.04%

O=C(/C=C/c1ccc(OCc2c(Cl)cccc2Cl)cc1)Nc1nccs1
Activity [1]: 8.16%

O=C(/C=C/c1ccc(OCc2cccc(Cl)c2)cc1)Nc1nc2ccccc2s1
Activity [22]: inactive

O=C(/C=C/c1ccc(OCc2ccc3ccccc3c2)cc1)Nc1nccs1
Activity [1]: 3.63%

Cc1ccc(COc2ccc(/C=C/C(=O)Nc3nc4ccccc4[nH]3)cc2)cc1
Activity [1]: 43.08%

O=C(/C=C/c1ccc(OCc2cccc(F)c2)cc1)Nc1nc2ccccc2s1
Activity [1]: 19%

CC(C)c1ccc(COc2ccc(/C=C/C(=O)Nc3nccs3)cc2)cc1
Activity [22]: inactive

Cc1ccc(COc2ccc(/C=C/C(=O)Nc3nccs3)cc2)cc1
Activity [1]: 15.31%

O=C(/C=C/c1ccc(OCc2ccc(F)cc2)cc1)Nc1nc2ccccc2[nH]1
Activity [1]: 29.65%

O=C(O)/C=C/c1ccccc1 [CINNAMIC ACID]
Activity [1]: 9.51%

O=C(/C=C/c1ccc(OCc2ccc3ccccc3c2)cc1)Nc1nc2ccccc2s1
Activity [1]: 14.17%

COc1ccc(COc2ccc(/C=C/C(=O)Nc3nccs3)cc2)cc1
Activity [22]: inactive

COc1cccc(COc2ccc(/C=C/C(=O)Nc3nccs3)cc2)c1
Activity [22]: inactive

COc1ccc(COc2ccc(/C=C/C(=O)Nc3nc4ccccc4s3)cc2)cc1
Activity [1]: 16.39%
